This is a sample that favours compounds with a hit; in the whole collection about 0.77% have one here.
hIAP act: human IAP activators, primary screen, biochemical, luminescence, uHTS; Intestinal-type alkaline phosphatase (Homo sapiens), P09923; purified human IAP, CDP-Star luminescence, 30 min; stronger effect = higher value; 1 = vehicle-only enzyme, 0 = enzyme-free background; activation factor at 10 µM; hit rate 0.16% among 330,000; AID 2524, 2010;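 active = activation factor of the enzyme at least 2-fold when tested at 20 µM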
Target sequence (P09923 whole entry, looked up): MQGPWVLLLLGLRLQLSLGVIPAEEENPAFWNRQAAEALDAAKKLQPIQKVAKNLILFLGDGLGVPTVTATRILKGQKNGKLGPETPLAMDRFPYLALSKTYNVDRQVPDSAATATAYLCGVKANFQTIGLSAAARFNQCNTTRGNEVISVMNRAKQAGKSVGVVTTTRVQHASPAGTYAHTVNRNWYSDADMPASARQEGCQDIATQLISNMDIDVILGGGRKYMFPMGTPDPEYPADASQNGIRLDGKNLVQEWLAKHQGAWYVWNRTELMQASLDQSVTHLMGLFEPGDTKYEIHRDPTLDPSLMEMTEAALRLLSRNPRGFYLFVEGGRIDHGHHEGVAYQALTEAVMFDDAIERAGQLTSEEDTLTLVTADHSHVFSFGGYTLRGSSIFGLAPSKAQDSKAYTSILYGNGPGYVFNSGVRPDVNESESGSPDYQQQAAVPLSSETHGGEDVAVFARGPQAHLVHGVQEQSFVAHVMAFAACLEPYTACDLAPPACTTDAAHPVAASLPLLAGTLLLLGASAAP
bIAP activator: bovine intestinal alkaline phosphatase activators, primary screen, biochemical, bovine IAP, CDP-star luminescence. alkaline phosphatase, intestinal [Bos taurus]. purified bovine IAP, 30 min; stronger effect = higher value; fold of DMSO-control signal, blank-subtracted. activation factor at 20 µM. hit rate 0.17% among 200,000;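 active = activation factor of 2 or more at 20 µM, a signal rise over negative controls twice the positive control's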
mIAP block: inhibitors of mouse IAP, primary screen, biochemical, luminescence, uHTS; intestinal alkaline phosphatase [Mus musculus]; purified mouse IAP, CDP-Star luminescence, 30 min; hit rate 0.2% among 330,000; inhibition, % at 10 µM; AID 2806, 2010;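 active = inhibition of at least 40% at 10 µM in the primary screen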
mIAP activ: activators of mouse IAP, primary screen, biochemical, luminescence, uHTS. intestinal alkaline phosphatase [Mus musculus]. muIAP, CDP-Star luminescence, 30 min; stronger effect = higher value; 1 = vehicle-only enzyme signal, 0 = enzyme-free wells. activation factor at 10 µM. hit rate 0.24% among 330,000;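 active = activation factor of at least 2 at 20 µM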
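Assay system: mouse IAP enzyme; Reagent: CDP-Star chemiluminescent phosphatase substrate; Compound: DMSO-dissolved test compounds; Incubation: 30 min, room temperature; Technique: luminescence from enzymatic CDP-Star hydrolysis; Controls: DMSO-only wells and no-enzyme negative control.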
hIAP inh: human IAP inhibitors, primary screen, biochemical, luminescence, uHTS; Intestinal-type alkaline phosphatase (Homo sapiens), P09923; purified IAP, CDP-Star luminescence, 30 min; hit rate 0.12% among 330,000; inhibition, % at 10 µM;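 active = inhibition reaching a set limit with compound at 10 µM in the primary screen, cut at about 35% in these data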
bIAP inh: bovine intestinal alkaline phosphatase inhibitors, primary screen, selectivity assay for TNAP inhibitor project, biochemical, bovine IAP, CDP-star luminescence. alkaline phosphatase, intestinal [Bos taurus]. purified bovine IAP, 30 min. inhibition, % at 20 µM. 190,000 tested, under 10 active;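 active = over 50% inhibition of intestinal alkaline phosphatase at 20 µM in the single-dose screen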
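Assay system: bovine IAP enzyme; medium: DEA buffer 100 mM, pH 9.8, with MgCl2 1.0 mM, ZnCl2 0.02 mM; doses: 20 µM single dose; incubation: enzyme reaction for 30 min at room temperature; detection: CDP-star luminescence signal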
hIAP act confirm: human IAP activators, confirmation, biochemical, luminescence, single concentration, uHTS hits. AID 434926, 2010. activation (%Activity, negative = activation), % at 8.3 µM. shares compounds with hIAP act. purified IAP, CDP-Star luminescence, 30 min; stronger effect = lower value. hit rate 10% among 880;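 active = at least twofold enzyme activation in any of six single-dose repeats, which the averaged readout prints as negative percent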
Large screens that a line does not name were inactive (follow-up assays come after a bar, where shown).

CCO[C@H]1OC(C(=O)NC2CC2)=C[C@@H](c2csc3ccccc23)[C@@H]1CCCO	none
CN(C)c1ccc(C(=S)N2CCCC2)cc1Br	none (no result: bIAP activator, bIAP inh)
COCCCn1c(=O)c2ccccc2n(CC(=O)N2CCCc3ccccc32)c1=O	none (no result: bIAP activator, bIAP inh)
CCCCCCN1C=CC(=C/C=C(\C#N)C(=O)OCC)C=C1	hIAP inh 44.5 | hIAP act confirm inactive
O=C(Cc1coc2ccc3ccccc3c12)Nc1nccs1	none
O=C(Nc1ncn[nH]1)c1ccc(Cl)c(S(=O)(=O)N2CCCCCC2)c1	hIAP act 2.4 | hIAP act confirm inactive
C[C@H]1CN([C@@H](C)CO)C(=O)c2cc(NC(=O)C3CCCCC3)ccc2O[C@H]1CN(C)Cc1ccc(-c2ccccc2)cc1	none (no result: bIAP activator, bIAP inh)
CCn1nc(C)c(CNC(=O)C2CCC(=O)N(CCc3ccc(Cl)cc3)C2)c1C (stereo unspecified)	none (no result: bIAP activator, bIAP inh)
CC1=NN(c2nc3ccccc3[nH]2)C(=O)/C1=C/N(C)C	hIAP act 2.3 | hIAP act confirm -57
COc1ccc(CCN2C(=O)c3ccncc3C2=O)cc1OC	hIAP act 2.4 | hIAP act confirm inactive
COc1ccc(OC)c(S(=O)(=O)n2nnc3ccccc32)c1	hIAP inh 37 | hIAP act confirm inactive
O=C(NNC(=O)c1cc(Br)ccc1O)c1csc(N2CCOCC2)n1	hIAP act 2.4 (no result: bIAP activator, bIAP inh) | hIAP act confirm inactive
COc1ccc(C(=O)NC(=S)NNC(=O)c2ccc(NC(C)=O)cc2)cc1Br	hIAP act 2.1 | hIAP act confirm inactive
O=C(NC(=S)NNC(=O)c1ccccc1O)c1ccccc1	hIAP act 2.1 (no result: bIAP activator, bIAP inh) | hIAP act confirm inactive
Cc1nc2cc(NC(=O)NCc3ccc4c(c3)OCO4)ccc2o1	none
Cc1ccc(C(=O)NNC(=S)NC(=O)c2ccccc2)cc1	none (no result: bIAP activator, bIAP inh)
C=C(C)c1cccc(C(C)(C)NC(=O)NCCCN2CCCC2=O)c1	none
CC(=O)Nc1ccc2nc(NC(=O)COc3cccc(C)c3)sc2c1	none
COc1ccc(-c2cc(C(=O)NNC(=O)c3csc(N4CCOCC4)n3)c3ccccc3n2)cc1OC	hIAP act 2.4 (no result: bIAP activator, bIAP inh) | hIAP act confirm inactive
CC(=O)Nc1ccc(S(=O)(=O)N(C)CCOCc2ccccc2)cc1	hIAP inh 38 | hIAP act confirm inactive
CC(Cl)C(=O)NNC(=O)CNS(=O)(=O)c1ccccc1 (stereo unspecified)	none
CCOc1ccc2[nH]c3nc(SCC(=O)NC4CC4)nnc3c2c1	none (no result: bIAP activator, bIAP inh)
COc1ccc(-c2nc(NC(=O)c3n[nH]c(=O)c4ccccc34)sc2C)cc1	hIAP act 2.1 | hIAP act confirm inactive
Cc1ccc2c(c1)Oc1ccc([N+](=O)[O-])cc1C(=O)N2	hIAP act 2.4 | hIAP act confirm inactive
COc1cccc(/C=N/NC(=O)c2ccc(=O)[nH]n2)c1O	hIAP act 2.4 (no result: bIAP activator, bIAP inh) | hIAP act confirm inactive
O=C(NN1C(=O)/C(=C/c2ccc(O)c([N+](=O)[O-])c2)SC1=S)c1ccccc1Cl	hIAP inh 35 | hIAP act confirm inactive
CC1CN(Cc2ccccc2)c2nc3c(c(=O)n(CC(N)=O)c(=O)n3C)n2C1 (stereo unspecified)	hIAP inh 39 (no result: bIAP activator, bIAP inh) | hIAP act confirm inactive
CCCCCCCn1c(=N)n(CC(=O)c2ccco2)c2ccccc21	hIAP inh 37 | hIAP act confirm -50
C#CCOCCOCCOCCNc1nc(N2CCN(C(=O)CCCCCCCCCCNC(=O)Cn3cc(CCCCCN)nn3)CC2)nc(N2CCN(C(=O)CCCCCCCCCCNC(=O)[C@@H]([C@H](C)O)n3cc(C)nn3)CC2)n1	none (no result: bIAP activator, bIAP inh)
Cc1occc1C(=O)NNC(=S)Nc1cccc([N+](=O)[O-])c1	hIAP act 2.1 | hIAP act confirm inactive
CCCn1c(N/N=C\C=C\c2ccccc2)nc2c1c(=O)[nH]c(=O)n2C	hIAP act 2.2 | hIAP act confirm inactive

Bioassay records from PubChem.
